A short description of data set [1]: Hemolytic assay. The class given is cell-based. As to conditions: human, human red blood cells (erythrocyte suspension in PBS). The procedure, abridged: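 Fresh human blood was collected in EDTA and spun 10 min at 2000 rpm. Erythrocytes were washed three times in PBS and made to a 10% (v/v) suspension, then diluted 1:10. Equal volumes of cells and test compound dilution series in PBS were incubated in triplicate for 1 h at 37 °C and re-centrifuged. Supernatant A450 was expressed relative to buffer (0%) and 1% Triton X-100 (100% lysis). Fluconazole was the reference.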

The test system of data set [2] is C. albicans (ATCC 90028). The data set can be described thus: In vitro anticandidal activity, broth dilution. The class given is cell-based. As to conditions: Candida albicans, ATCC90028, 24 h, read-out: IC50 ± S.D, C. albicans. The procedure, abridged: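 Broth dilution followed the NCCLS protocol. Test compound in DMSO was diluted in PBS, then tested at 1000 to 7.8 μg mL−1 in SD broth with about 2.5 × 10^3 cells per mL in 96-well plates. Plates were shaken 24 h at 30 °C, 150 rpm, and read at OD580. IC50 was the concentration halving absorbance versus untreated cells, taken from a log10 concentration versus % inhibition plot. Triplicates were run on separate occasions, with fluconazole as positive control.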

Data set [3] has as its system human embryonic kidney (HEK-293) cells. The data set can be described thus: Cytotoxicity by MTT assay. As to conditions: HEK-293, 100 μg mL^−1, 24 h. The format is cell-based. The procedure, abridged: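 HEK-293 cells grown as monolayers in DMEM with 10% FBS, penicillin and streptomycin, 37 °C, 5% CO2, at most 30 passages. Seeded at about 8 × 10^3 cells per well, 24 h before dosing. Test compound (DMSO stock diluted in PBS) given at 10–200 μg mL−1 for 24 h at 37 °C. Serum-free medium, then MTT (5 mg mL−1 in PBS), 4 h. Formazan dissolved in DMSO, A570 read. Triplicate; viability relative to untreated cells.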

The test system of data set [4] is ergosterol content in C. albicans ATCC 90028. The data set can be described thus: Sterol estimation assay. The class given is cell-based, Candida albicans. As to conditions: vs untreated cells.
In data set [5] the test system is C. albicans. Put plainly: Growth curve studies. The format is cell-based, Candida albicans. The procedure, abridged:
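C. albicans revived on SD agar and pre-grown 16 h at 30 °C in SD broth. About 2 × 10^3 cells per mL were inoculated into 50 mL SD medium containing test compound at 2MIC, MIC or MIC/2, then shaken at 30 °C, 160 rpm. Fluconazole at 31.25 μg mL−1 and untreated cells served as controls. OD600 was read on 1 mL aliquots every 2 h from 0 to 24 h.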

Data set [6] relates to C. tropicalis (ATCC 750). The data set can be described thus: In vitro anticandidal activity, broth dilution. The format is cell-based, Candida tropicalis. As to conditions: ATCC 750, 24 h, OD 580 nm.

Structures are written as SMILES. Values after ≈ are worked out from the molar mass of the structure shown. Some results are limits rather than exact numbers.

These results are taken from publication PMC9090800 (RSC Advances, 2018).

`COc1ccccc1-n1cc(Cn2c(C(=O)O)nc3ccccc3c2=O)nn1` [Compound 6e, 3-((1-(2-Methoxyphenyl)-1H-1,2,3-triazol-4-yl)methyl)-4-oxo-3,4-dihydroquinazoline-2-carboxylic acid]: the hemolysis at 1 h, 1000 μg mL^−1 in data set [1] was less than 20%. In data set [2], the IC50 came out at 48.2 ± 3.2 µg/mL (≈ 128 µM). Also, in data set [3], the “cell viability (MTT)” value is on record as “no significant decrease in cell viability”.

With `Cc1ccc(-n2cc(Cn3c(C(=O)O)nc4ccccc4c3=O)nn2)cc1` [Compound 6n, 4-Oxo-3-((1-p-tolyl-1H-1,2,3-triazol-4-yl)methyl)-3,4-dihydroquinazoline-2-carboxylic acid], in data set [1], the hemolysis at 1 h, 1000 μg mL^−1 is less than 20%. In data set [2], the IC50 was determined as 87 ± 4 µg/mL (≈ 241 µM). In data set [3], the “cell viability (MTT)” value is reported as “no significant decrease in cell viability”.

In turn, `OC(Cn1cncn1)(Cn1cncn1)c1ccc(F)cc1F` [FLC, fluconazole, reference compound] gave a hemolysis at 1 h, 1000 μg mL^−1 in data set [1] of 78.1%. Moreover, the IC50 in data set [2] came out at 15.6 ± 2.2 µg/mL (≈ 50.9 µM).

Turning to `CCOC(=O)c1nc2ccccc2c(=O)n1Cc1cn(-c2ccc(C)cc2)nn1` [Compound 5n, Ethyl 4-oxo-3-((1-p-tolyl-1H-1,2,3-triazol-4-yl)methyl)-3,4-dihydroquinazoline-2-carboxylate], the “decrease in ergosterol content” value in data set [4] (2MIC (500 μg mL^−1)) is given as 57%; in data set [4] (MIC (250 μg mL^−1)) it was 55%; in data set [4] (MIC/2 (125 μg mL^−1)), 48%. The same compound gave a hemolysis at 1 h, 1000 μg mL^−1 in data set [1] of 41.2%. In data set [5] (2MIC and MIC, 24 h), the “growth of Candida cells” value is “did not show any significant growth”. For the same compound, the nature of inhibition entry in data set [5] (no significant growth after 24 h at higher concentrations) is on record as “fungicidal”. Further, the “time after which growth was observed” value in data set [5] (sub-MIC (MIC/2), standard C. albicans strain) is given as 7 h. Besides, the IC50 in data set [2] stood at 14.6 ± 2.1 µg/mL (≈ 37.5 µM). Besides, the “cell viability (MTT)” value in data set [3] is “no significant decrease in cell viability”.

For `O=C(O)c1nc2ccccc2c(=O)n1Cc1cn(-c2ccccc2F)nn1` [Compound 6c, 3-((1-(2-Fluorophenyl)-1H-1,2,3-triazol-4-yl)methyl)-4-oxo-3,4-dihydroquinazoline-2-carboxylic acid], in data set [1], the hemolysis at 1 h, 1000 μg mL^−1 is less than 20%. In addition, the IC50 in data set [2] is 101 ± 3.7 µg/mL (≈ 276 µM). The “cell viability (MTT)” value in data set [3] is given as “no significant decrease in cell viability”.

Regarding `CCOC(=O)c1nc2ccccc2c(=O)n1Cc1cn(-c2cccc(Cl)c2)nn1` [Compound 5g, Ethyl 3-((1-(3-chlorophenyl)-1H-1,2,3-triazol-4-yl)methyl)-4-oxo-3,4-dihydroquinazoline-2-carboxylate], in data set [6], the “IC50 ± S.D, C. tropicalis” value stood at 28.2 ± 2.2 µg/mL (≈ 68.8 µM). For the same compound, the hemolysis at 1 h, 1000 μg mL^−1 in data set [1] is less than 20%. Besides, the IC50 in data set [2] is 65.6 ± 3.2 µg/mL (≈ 160 µM). For the same compound, the “cell viability (MTT)” value in data set [3] was “no significant decrease in cell viability”.

Compound `CCOC(=O)c1nc2ccccc2c(=O)n1Cc1cn(-c2ccccc2OC)nn1` [Compound 5e, Ethyl 3-((1-(2-methoxyphenyl)-1H-1,2,3-triazol-4-yl)methyl)-4-oxo-3,4-dihydroquinazoline-2-carboxylate] came in with a hemolysis at 1 h, 1000 μg mL^−1 in data set [1] of less than 20%. In addition, the IC50 in data set [2] was determined as 18.6 ± 3.4 µg/mL (≈ 45.9 µM). For the same compound, the “cell viability (MTT)” value in data set [3] is “no significant decrease in cell viability”.

Take `CCOC(=O)c1nc2ccccc2c(=O)n1Cc1cn(-c2ccc(OC)cc2)nn1` [Compound 5o, Ethyl 3-((1-(4-methoxyphenyl)-1H-1,2,3-triazol-4-yl)methyl)-4-oxo-3,4-dihydroquinazoline-2-carboxylate]: the IC50 in data set [2] is 394.3 ± 1.7 µg/mL (≈ 973 µM).

For the compound `CCOC(=O)c1nc2ccccc2c(=O)n1Cc1cn(-c2ccc(C(=O)O)cc2)nn1` [Compound 5q, 4-(4-((2-(ethoxycarbonyl)-4-oxoquinazolin-3(4H)-yl)methyl)-1H-1,2,3-triazol-1-yl)benzoic acid], the IC50 in data set [2] turned out to be 342 ± 5.7 µg/mL (≈ 816 µM).

The IC50 is the point on the concentration scale where inhibition reaches its midpoint.
